Converted amounts (≈) assume the structure as drawn. The source made the active and inactive calls. No cut-off for these calls is given here.
Tests used:
[1] = tested on: Enterococcus faecalis; test: Antibacterial activity against vancomycin-resistant Enterococcus faecalis ATCC 51299 clinical isolates after 18 to 20 hrs in aerobic condition by CLSI-based broth microdilution assay; assay type: functional
[2] = tested on: Streptococcus pneumoniae; test: Antibacterial activity against methicillin-resistant Streptococcus pneumoniae ATCC 700677 clinical isolates after 18 to 20 hrs by CLSI-based broth microdilution assay; assay type: functional
[3] = tested on: Klebsiella pneumoniae; test: Antibacterial activity against carbapenem-resistant Klebsiella pneumoniae ATCC BAA-1705 clinical isolates after 18 to 20 hrs in aerobic condition by CLSI-based broth microdilution assay; assay type: functional
[4] = tested on: Streptococcus pneumoniae; test: Ratio of MBC to MIC for […] Streptococcus pneumoniae ATCC 700677 clinical isolates; assay type: functional
[5] = tested on: Escherichia coli; test: Antibacterial activity against carbapenem-resistant Escherichia coli BAA-2452 clinical isolates after 18 to 20 hrs in aerobic condition by CLSI-based broth microdilution assay; assay type: functional
[6] = tested on: Enterococcus faecium; test: Ratio of MBC to MIC for vancomycin-resistant Enterococcus faecium ATCC 700221 clinical isolates; assay type: functional
[7] = tested on: Acinetobacter baumannii; test: microbe, parasite or virus in culture; settings: ATCC BAA 1747
[8] = tested on: Klebsiella pneumoniae; test: Antibacterial activity against Klebsiella pneumoniae BAA-1144 clinical isolates after 18 to 20 hrs in aerobic condition by CLSI-based broth microdilution assay; assay type: functional
[9] = tested on: Acinetobacter baumannii; test: Antibacterial activity against Acinetobacter baumannii NR 17786 clinical isolates after 18 to 20 hrs in aerobic condition by CLSI-based broth microdilution assay; assay type: functional
[10] = tested on: Staphylococcus aureus; test: Antibacterial activity against vancomycin-resistant Staphylococcus aureus isolate 10 after 18 to 20 hrs in aerobic condition by CLSI-based broth microdilution assay; assay type: functional
[11] = tested on: Pseudomonas aeruginosa; test: Antibacterial activity against Pseudomonas aeruginosa ATCC 15442 clinical isolates after 18 to 20 hrs in aerobic condition by CLSI-based broth microdilution assay; assay type: functional
[12] = tested on: Staphylococcus aureus; test: Antibacterial activity against Methicillin-resistant Staphylococcus aureus USA700-NRS386 clinical isolates after 18 to 20 hrs in aerobic condition by CLSI protocol based broth microdilution assay; assay type: functional
[13] = tested on: Escherichia coli; test: Antibacterial activity against Escherichia coli BW25113 clinical isolates after 18 to 20 hrs in aerobic condition by CLSI-based broth microdilution assay; assay type: functional
[14] = tested on: Klebsiella pneumoniae; test: Ratio of MBC to MIC for Klebsiella pneumoniae BAA-1144 clinical isolates; assay type: functional
[15] = tested on: Enterobacter cloacae subsp. cloacae; test: Ratio of MBC to MIC for Enterobacter cloacae subsp. cloacae ATCC BAA-1143 clinical isolates; assay type: functional
[16] = tested on: Acinetobacter baumannii; test: Ratio of MBC to MIC for Acinetobacter baumannii ATCC BAA 1141 clinical isolates; assay type: functional
[17] = tested on: Staphylococcus epidermidis; test: Ratio of MBC to MIC for Staphylococcus epidermidis NRS101 clinical isolates; assay type: functional
[18] = tested on: Listeria monocytogenes; test: Antibacterial activity against Listeria monocytogenes ATCC 19111 after 18 to 20 hrs in aerobic condition by CLSI-based broth microdilution assay; assay type: functional
[19] = tested on: Streptococcus pneumoniae; test: Ratio of MBC to MIC for cephalosporin-resistant Streptococcus pneumoniae ATCC 51916 clinical isolates; assay type: functional
[20] = tested on: Staphylococcus aureus; test: Antibacterial activity against Methicillin-sensitive Staphylococcus aureus ATCC 6538 clinical isolates after 18 to 20 hrs in aerobic condition by CLSI protocol based broth microdilution assay; assay type: functional
[21] = tested on: Salmonella enteritidis; test: Ratio of MBC to MIC for Salmonella enteritidis ATCC 13076 clinical isolates; assay type: functional, Salmonella enterica subsp. enterica serovar Enteritidis
[22] = tested on: Escherichia coli; test: Ratio of MBC to MIC for Escherichia coli ATCC 25922 clinical isolates; assay type: functional
[23] = tested on: Salmonella typhimurium; test: Antibacterial activity against Salmonella typhimurium ATCC 700720 after 18 to 20 hrs in aerobic condition by CLSI-based broth microdilution assay; assay type: functional, Salmonella enterica subsp. enterica serovar Typhimurium; settings: Salmonella enterica
[24] = tested on: Enterococcus faecalis; test: Ratio of MBC to MIC for vancomycin-resistant Enterococcus faecalis ATCC 51299 clinical isolates; assay type: functional
[25] = tested on: Escherichia coli; test: Ratio of MBC to MIC for Escherichia coli BW25113 clinical isolates; assay type: functional
[26] = tested on: Staphylococcus aureus; test: Ratio of MBC to MIC for Methicillin-sensitive Staphylococcus aureus NRS107 clinical isolates; assay type: functional
[27] = tested on: Shigella flexneri; test: Antibacterial activity against Shigella flexneri ATCC 9199 clinical isolates after 18 to 20 hrs in aerobic condition by CLSI-based broth microdilution assay; assay type: functional
[28] = tested on: Acinetobacter baumannii; test: Antibacterial activity against Acinetobacter baumannii NR 17785 clinical isolates after 18 to 20 hrs in aerobic condition by CLSI-based broth microdilution assay; assay type: functional
[29] = tested on: Salmonella enteritidis; test: Ratio of MBC to MIC for Salmonella enteritidis ATCC 14028 clinical isolates; assay type: functional, Salmonella enterica subsp. enterica serovar Enteritidis
[30] = tested on: Staphylococcus aureus; test: Antibacterial activity against methicillin-resistant Staphylococcus aureus NRS384-USA300 clinical isolates after 18 to 20 hrs in aerobic condition by CLSI protocol based broth microdilution assay; assay type: functional
[31] = tested on: Clostridioides difficile; test: Ratio of MBC to MIC for Clostridium difficile ATCC BAA 1870; assay type: functional
[32] = tested on: Salmonella enteritidis; test: Antibacterial activity against Salmonella enteritidis ATCC 14028 infected in mouse J774 cells assessed as reduction in intracellular bacterial cells at 2 times MIC incubated for 24 hrs followed by re-plating on TSA plate and measured after 18 to 22 hrs relative to control; assay type: functional, Salmonella enterica subsp. enterica serovar Enteritidis; set-up: scale not given: the % may be the effect or the level left
Outline: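 J774 murine macrophages infected with Salmonella enteritidis ATCC 14028, then treated at 2×MIC for 24 h, in triplicate. Read-out is the percent reduction in intracellular colony forming units versus the untreated control.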

[33] = target: T1, Ditrans,polycis-undecaprenyl-diphosphate synthase ((2E,6E)-farnesyl-diphosphate specific) (Escherichia coli (strain K12)) (UniProt P60472); test: Inhibition of Escherichia coli UPPS using FPP/IPP as substrate preincubated for 30 mins followed by substrates addition and measured after 30 mins by malachite green reagent based assay
T1 sequence (whole entry): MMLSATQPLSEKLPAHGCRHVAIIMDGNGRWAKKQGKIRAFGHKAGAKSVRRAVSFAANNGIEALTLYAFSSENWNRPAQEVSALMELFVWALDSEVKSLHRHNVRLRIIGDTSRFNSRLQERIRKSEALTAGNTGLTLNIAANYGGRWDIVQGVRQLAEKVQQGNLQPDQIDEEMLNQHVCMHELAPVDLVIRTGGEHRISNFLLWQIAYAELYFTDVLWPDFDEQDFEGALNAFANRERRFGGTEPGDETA

[34] = tested on: Staphylococcus aureus; test: Antibiofilm activity against methicillin-resistant Staphylococcus aureus NRS384-USA300 clinical isolates assessed as inhibition of biofilm formation at 0.5 times MIC incubated for 24 hrs by crystal violet staining based spectrophotometric method relative to control; assay type: functional

Structure (SMILES)	MIC [1] [µg/mL]	MIC [2] [µg/mL]	Ratio [4]	Ratio [6]	MIC [7] [µg/mL]	MIC [8] [µg/mL]	MIC [9] [µg/mL]	MIC [10] [µg/mL]	MIC [11] [µg/mL]	MIC [12] [µg/mL]	MIC [13] [µg/mL]	Ratio [14]	Ratio [15]	Ratio [16]	Ratio [17]	MIC [18] [µg/mL]	Ratio [19]	MIC [20] [µg/mL]	Ratio [21]	Ratio [22]	other results
C/C(=N\NC(=N)N)c1cnn(-c2ccc(C#CC3(O)CCCCC3)cc2)c1C	2 (≈ 5.28 µM)	2 (≈ 5.28 µM)	<3	<3	16 (≈ 42.3 µM)	16 (≈ 42.3 µM)	16 (≈ 42.3 µM)	2 (≈ 5.28 µM)	64 (≈ 169 µM)	2 (≈ 5.28 µM)	8 (≈ 21.1 µM)	>=1	> 1	>=1	<3	2 (≈ 5.28 µM)	<3	2 (≈ 5.28 µM)	>=1	>=1	MIC [3]: 64 µg/mL (≈ 169 µM); MIC [5]: 64 µg/mL (≈ 169 µM); MIC [23]: 64 µg/mL (≈ 169 µM); Ratio [24]: <3; Ratio [25]: >=1; Ratio [26]: <=2; MIC [27]: 16 µg/mL (≈ 42.3 µM); MIC [28]: 8 µg/mL (≈ 21.1 µM); Ratio [29]: >=1; MIC [30]: 2 µg/mL (≈ 5.28 µM); Ratio [31]: <3
C/C(=N\NC(=N)N)c1cnn(-c2ccc(C#Cc3ccccc3)cc2)c1C	1 (≈ 2.81 µM)	2 (≈ 5.61 µM)	<3	<3	4 (≈ 11.2 µM)	8 (≈ 22.4 µM)	8 (≈ 22.4 µM)	1 (≈ 2.81 µM)	32 (≈ 89.8 µM)	2 (≈ 5.61 µM)	8 (≈ 22.4 µM)	>=1	> 1	>=1	<3	2 (≈ 5.61 µM)	<3	1 (≈ 2.81 µM)	>=1	>=1	MIC [3]: 16 µg/mL (≈ 44.9 µM); MIC [5]: 8 µg/mL (≈ 22.4 µM); Activity [32]: 70%; MIC [23]: 8 µg/mL (≈ 22.4 µM); Ratio [24]: <3; Ratio [25]: >=1; Ratio [26]: <=2; MIC [27]: 8 µg/mL (≈ 22.4 µM); MIC [28]: 4 µg/mL (≈ 11.2 µM); Ratio [29]: >=1; MIC [30]: 1 µg/mL (≈ 2.81 µM); inhibition [33]: inactive; inhibition (INH) [34]: 50%; Ratio [31]: <3
CCCCCC#Cc1ccc(-n2ncc(/C(C)=N/NC3=NCCN3)c2C)cc1	4 (≈ 10.6 µM)	2 (≈ 5.31 µM)	<3	<3	> 128	> 128	> 128	2 (≈ 5.31 µM)	> 128	2 (≈ 5.31 µM)	> 128	>=1	> 1	>=1	<3	2 (≈ 5.31 µM)	<3	2 (≈ 5.31 µM)	>=1	>=1	MIC [23]: > 128 µg/mL; Ratio [24]: <3; Ratio [25]: >=1; Ratio [26]: <=2; MIC [27]: > 128 µg/mL; MIC [28]: > 128 µg/mL; Ratio [29]: >=1; MIC [30]: 2 µg/mL (≈ 5.31 µM); inhibition [33]: inactive; Ratio [31]: <3
